From ChEMBL document CHEMBL4732137, “Insight on [1,3]thiazolo[4,5-e]isoindoles as tubulin polymerization inhibitors” (Eur J Med Chem, 2021)
Active and inactive are the calls of the source. The rule behind the calls is not given here.

What was measured:
Tubulin (Homo sapiens) [1] = molecular target: T1, Tubulin (Homo sapiens) (UniProt P68371+Q9H4B7+P0DPH7+P68366+Q13509+Q71U36+P04350+Q3ZCM7+P07437+P68363+Q9BQE3+Q6PEY2+Q13885+Q9BVA1+Q9BUF5); assay: Inhibition of [3H]colchicine binding to tubulin (unknown origin) at 50 uM by DEAE-cellulose filter method relative to control; assay type: protein-complex assay
HeLa [2] = assay: Induction of mitochondrial potential loss in human HeLa cells measured after 24 to 48 hrs by JC1 staining based flow cytometry; assay type: functional, cell-based; conditions: dose 1-10 µM, time 24-48 hrs
Summary of the method: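 Mitochondrial membrane potential in HeLa cells after 24 or 48 h at 1 and 10 µM; JC-1 staining, excitation 490 nm, monomer emission at 530 nm versus aggregate at 590 nm […], read by flow cytometry; mean ± SEM, three independent experiments.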

HeLa [3] = assay: Induction of apoptosis in human HeLa cells assessed as increase in annexin-V positive cells at 10 uM measured after 24 hrs by Annexin V-FITC/propidium iodide staining based flow cytometry; assay type: functional, cell-based
Summary of the method: (§1)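 HeLa cells incubated 24 or 48 h at the stated concentrations, double stained with annexin V-FITC and PI, and surface phosphatidylserine measured by flow cytometry to separate live, early apoptotic, late apoptotic and necrotic cells; mean ± SEM of three independent experiments; p vs control.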

HeLa [4] = assay: Induction of apoptosis in human HeLa cells assessed as increase in caspase-9 activation at 10 uM measured after 24 hrs by Western blot analysis; assay type: functional, cell-based
Summary of the method: (§2)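 After 24 h exposure of HeLa cells to 1 or 10 µM, lysates were blotted for cleaved caspase-9 and PARP; primary antibodies 2 h at room temperature, peroxidase secondary 1 h, ECL detection, vinculin reprobe for equal loading.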

HeLa [5] = assay: Induction of apoptosis in human HeLa cells assessed as increase in necrotic cells at 10 uM measured after 48 hrs by Annexin V-FITC/propidium iodide staining based flow cytometry; assay type: functional, cell-based; summary of the method: as §1
HeLa [6] = assay: Cell cycle arrest in human HeLa cells assessed as accumulation at G2/M phase at 10 uM measured after 24 hrs by propidium iodide staining based flow cytometry relative to control; assay type: functional
Summary of the method: (§3)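 HeLa cells exposed 24 h at 0.1, 1 and 10 µM; fixed, labelled with propidium iodide and analysed by flow cytometry for the fraction in each cycle phase; mean ± SEM of three experiments.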

[7] = Inhibition of bovine brain tubulin assembly by turbidimetry based spectrophotometric method; parameters: species or system Bos taurus
HeLa [8] = assay: Cell cycle arrest in human HeLa cells assessed as reduction in accumulation at G1 phase at 0.1 to 10 uM measured after 24 hrs by propidium iodide staining based flow cytometry; assay type: functional; conditions: dose 0.1-10 µM; summary of the method: as §3
HeLa [9] = assay: Induction of apoptosis in human HeLa cells assessed as increase in PARP cleavage at 10 uM measured after 24 hrs by Western blot analysis; assay type: functional, cell-based; summary of the method: as §2
HeLa [10] = assay: Cell cycle arrest in human HeLa cells assessed as reduction in accumulation at S phase at 0.1 to 10 uM measured after 24 hrs by propidium iodide staining based flow cytometry; assay type: functional; conditions: dose 0.1-10 µM; summary of the method: as §3
HeLa [11] = assay: Induction of apoptosis in human HeLa cells at 10 uM measured after 48 hrs by Annexin V-FITC/propidium iodide staining based flow cytometry; assay type: functional, cell-based; summary of the method: as §1
HeLa [12] = assay: Cell cycle arrest in human HeLa cells assessed as increase in cyclin B1 expression at 10 uM measured after 24 hrs by Western blot analysis; assay type: functional, cell-based
Summary of the method: (§4)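 HeLa cells treated 24 h at 1 or 10 µM, washed in cold PBS, lysed on ice 30 min, protein quantified by BCA; western blot for cdc25c, p-cdc2 Y15 and cyclin B1, membranes stripped and reprobed for vinculin as loading control.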

[13] = Antiproliferative activity against human Panel NCI-57 (57 carcinoma cell lines) measured after 48 hrs by SRB assay; assay type: functional
Summary of the method: (§5)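 Full NCI human tumor cell line panel; selected compounds tested at five doses, 10^-4 to 10^-8 M, with growth inhibition summarised as the mean graph mid-point (MG_MID) across the panel.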

HeLa [14] = assay: Cell cycle arrest in human HeLa cells assessed as reduction in phosphorylated cdc2 expression at 10 uM measured after 24 hrs by Western blot analysis; assay type: functional, cell-based; summary of the method: as §4
HeLa [15] = assay: Cell cycle arrest in human HeLa cells assessed as increase in accumulation at G2/M phase measured after 24 hrs by propidium iodide staining based flow cytometry; assay type: functional; conditions: dose 0.1-10 µM; summary of the method: as §3
HeLa [16] = assay: Cell cycle arrest in human HeLa cells assessed as reduction in total cdc25c expression at 10 uM measured after 24 hrs by Western blot analysis; assay type: functional, cell-based; summary of the method: as §4
[17] = Antiproliferative activity against human Panel NCI-56 (56 carcinoma cell lines) measured after 48 hrs by SRB assay; assay type: functional; summary of the method: as §5
Tubulin (Homo sapiens) [18] = molecular target: T1, Tubulin (Homo sapiens); assay: Inhibition of [3H]colchicine binding to tubulin (unknown origin) at 5 uM by DEAE-cellulose filter method relative to control; assay type: protein-complex assay
[19] = Antiproliferative activity against human Panel NCI-55 (55 carcinoma cell lines) measured after 48 hrs by SRB assay; assay type: functional; summary of the method: as §5

inhibition (Tubulin (Homo sapiens) [1])	IC50 [7]	SMILES	Activity (HeLa [2])	Activity (HeLa [3])	Activity (HeLa [4])	Activity (HeLa [5])	Activity (HeLa [6])	Activity (HeLa [8])	Activity (HeLa [9])	Activity (HeLa [10])	Activity (HeLa [11])	Activity (HeLa [12])	GI50 [13]	GI50 [17]	other results
22%	> 20000 nM	COc1ccc(Cn2c(Br)c3c(c2-c2cc(OC)c(OC)c(OC)c2)CCc2sc(N)nc2-3)cc1	Dose-dependent effect	Active	Active	Active	>70%	Active	Active	Active	Active	Active	210 nM		
	> 20000 nM	COc1cc(-c2c3c(cn2S(=O)(=O)c2ccccc2)-c2nc(N)sc2CC3)cc(OC)c1OC	Dose-dependent effect	Active	Active	Active	>70%	Active	Active	Active	Active	Active	220 nM		Activity (HeLa [14]): Active; Activity (HeLa [15]): Dose-dependent effect; Activity (HeLa [16]): Active
60%	7800 nM	COc1ccc(Cn2c(Br)c3c(c2Br)-c2nc(N)sc2CC3)cc1												410 nM	inhibition (Tubulin (Homo sapiens) [18]): 11%
	> 20000 nM	O=C(Nc1nc2c(s1)CCc1c-2c(Br)n(Cc2ccccc2)c1Br)c1ccccc1												1200 nM	
	> 20000 nM	Nc1nc2c(s1)CCc1c-2c(Br)n(Cc2ccccc2)c1Br												530 nM	
41%	12000 nM	COc1ccc(Cn2c(Br)c3c(c2-c2cc(OC)c(OC)c(OC)c2)CCc2sc(NC(C)=O)nc2-3)cc1													GI50 [19]: 610 nM
